Our source for the Ki values is ChEMBL document CHEMBL2177052, “Rapid and efficient synthesis of a novel series of substituted aminobenzosuberone derivatives as potent, selective, non-peptidic neutral aminopeptidase inhibitors” (Bioorg Med Chem, 2012).

A value given as a limit tells only on which side of the number the result lay.

Test [1] addresses T1, Cytosol aminopeptidase (Bos taurus, UniProt P00727).
T1 sequence (P00727 whole entry): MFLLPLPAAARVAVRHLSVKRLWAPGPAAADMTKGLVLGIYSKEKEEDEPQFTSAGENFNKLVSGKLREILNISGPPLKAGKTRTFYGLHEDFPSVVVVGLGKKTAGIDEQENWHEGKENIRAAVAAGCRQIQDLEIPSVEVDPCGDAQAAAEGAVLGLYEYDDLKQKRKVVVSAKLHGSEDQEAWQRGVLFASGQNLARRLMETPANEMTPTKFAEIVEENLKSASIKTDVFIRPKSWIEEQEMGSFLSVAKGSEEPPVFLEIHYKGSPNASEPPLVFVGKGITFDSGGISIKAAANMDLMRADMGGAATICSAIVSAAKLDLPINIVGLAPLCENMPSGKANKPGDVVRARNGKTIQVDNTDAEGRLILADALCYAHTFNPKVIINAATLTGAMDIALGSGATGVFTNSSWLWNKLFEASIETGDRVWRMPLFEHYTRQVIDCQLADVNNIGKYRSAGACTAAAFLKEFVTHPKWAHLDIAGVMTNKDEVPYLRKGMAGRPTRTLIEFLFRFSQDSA
Put plainly: Competitive inhibition of bovine LAPc using L-leucine-p-nitroanilide as substrate by spectrophotometric analysis. An outline of the steps: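 Cytosolic leucine aminopeptidase from bovine kidney, 20 Units per assay, in 0.1 M Tris–HCl pH 8.0 with 0.1 mM ZnCl2, 5 mM MnCl2 and 1 M KCl. Km for L-leucine-p-nitroanilide 2 mM. Reaction started by adding enzyme to 1 ml medium at 30 °C. p-Nitroanilide release followed continuously at 405 nm (ε = 10,800 M-1 cm-1) for initial velocities. Ki taken from Dixon plots.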

Test [2] deals with T2, Leukotriene A-4 hydrolase (Homo sapiens, UniProt P09960).
T2 sequence (P09960 whole entry): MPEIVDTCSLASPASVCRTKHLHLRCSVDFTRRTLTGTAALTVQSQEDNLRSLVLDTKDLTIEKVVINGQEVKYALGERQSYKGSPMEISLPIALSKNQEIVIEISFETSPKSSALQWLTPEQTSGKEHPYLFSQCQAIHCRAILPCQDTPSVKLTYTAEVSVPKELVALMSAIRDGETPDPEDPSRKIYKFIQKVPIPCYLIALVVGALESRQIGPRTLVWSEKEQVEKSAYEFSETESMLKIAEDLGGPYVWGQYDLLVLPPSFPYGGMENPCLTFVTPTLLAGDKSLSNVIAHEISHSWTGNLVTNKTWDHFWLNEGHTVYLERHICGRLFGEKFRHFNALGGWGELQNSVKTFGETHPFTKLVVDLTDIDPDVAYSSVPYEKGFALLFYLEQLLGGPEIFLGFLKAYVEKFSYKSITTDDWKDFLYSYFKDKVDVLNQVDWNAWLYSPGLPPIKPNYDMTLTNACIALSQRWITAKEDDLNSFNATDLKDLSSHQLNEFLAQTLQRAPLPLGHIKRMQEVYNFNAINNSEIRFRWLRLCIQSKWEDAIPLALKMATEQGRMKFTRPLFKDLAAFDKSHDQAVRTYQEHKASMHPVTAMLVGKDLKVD
The experiment in a line: Competitive inhibition of human recombinant LTA4H using alanine-p-nitroanilide as substrate by Dixon-plot analysis. The gist of the method:
(§1)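 Human LTA4H, 5 µg per assay, in 10 mM Tris–HCl pH 7.5 with 0.1 mM KCl. Alanine-p-nitroanilide used as substrate (Km 2 mM). Enzyme added last to start the 1 ml reaction at 30 °C. Release of p-nitroanilide followed continuously at 405 nm for initial rates. Ki from Dixon plots assuming rapid-equilibrium kinetics.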

Test [3] has as its target T3, Aminopeptidase N (Sus scrofa, UniProt P15145).
T3 sequence (P15145 whole entry): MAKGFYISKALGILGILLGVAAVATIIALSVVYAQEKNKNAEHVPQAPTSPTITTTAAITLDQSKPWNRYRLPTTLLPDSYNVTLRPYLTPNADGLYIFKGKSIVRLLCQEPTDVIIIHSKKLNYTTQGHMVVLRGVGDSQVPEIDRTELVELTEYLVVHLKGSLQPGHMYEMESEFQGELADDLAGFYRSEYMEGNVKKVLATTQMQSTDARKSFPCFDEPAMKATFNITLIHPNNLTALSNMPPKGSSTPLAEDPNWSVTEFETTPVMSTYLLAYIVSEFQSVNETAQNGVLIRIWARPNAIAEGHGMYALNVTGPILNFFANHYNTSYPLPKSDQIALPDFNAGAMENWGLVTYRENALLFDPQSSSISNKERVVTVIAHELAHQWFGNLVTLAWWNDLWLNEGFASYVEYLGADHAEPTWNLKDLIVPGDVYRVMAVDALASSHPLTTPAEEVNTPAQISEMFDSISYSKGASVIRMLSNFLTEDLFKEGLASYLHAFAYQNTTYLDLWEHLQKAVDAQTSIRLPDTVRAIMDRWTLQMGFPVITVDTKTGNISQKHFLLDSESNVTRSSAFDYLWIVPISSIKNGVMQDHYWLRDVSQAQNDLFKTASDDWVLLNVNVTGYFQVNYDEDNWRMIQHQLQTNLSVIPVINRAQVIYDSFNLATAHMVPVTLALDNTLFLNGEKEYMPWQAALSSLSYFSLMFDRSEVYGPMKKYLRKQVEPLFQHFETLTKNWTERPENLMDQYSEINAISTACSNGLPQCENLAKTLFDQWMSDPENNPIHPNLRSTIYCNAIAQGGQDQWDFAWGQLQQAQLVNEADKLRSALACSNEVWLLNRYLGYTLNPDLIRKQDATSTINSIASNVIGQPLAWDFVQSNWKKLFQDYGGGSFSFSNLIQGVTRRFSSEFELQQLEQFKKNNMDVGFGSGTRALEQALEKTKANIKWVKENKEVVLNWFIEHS
The experiment in a line: Competitive inhibition of pig APN using L-leucine-p-nitroanilide as substrate by Dixon-plot analysis.

The target of test [4] is T2, Leukotriene A-4 hydrolase. The experiment in a line: Competitive inhibition of human recombinant LTA4H using alanine-p-nitroanilide as substrate by spectrophotometric analysis. An outline of the steps:
as §1

The target of test [5] is Aminopeptidase N (Homo sapiens, UniProt P15144).
Aminopeptidase N (Homo sapiens, UniProt P15144), sequence (P15144 whole entry): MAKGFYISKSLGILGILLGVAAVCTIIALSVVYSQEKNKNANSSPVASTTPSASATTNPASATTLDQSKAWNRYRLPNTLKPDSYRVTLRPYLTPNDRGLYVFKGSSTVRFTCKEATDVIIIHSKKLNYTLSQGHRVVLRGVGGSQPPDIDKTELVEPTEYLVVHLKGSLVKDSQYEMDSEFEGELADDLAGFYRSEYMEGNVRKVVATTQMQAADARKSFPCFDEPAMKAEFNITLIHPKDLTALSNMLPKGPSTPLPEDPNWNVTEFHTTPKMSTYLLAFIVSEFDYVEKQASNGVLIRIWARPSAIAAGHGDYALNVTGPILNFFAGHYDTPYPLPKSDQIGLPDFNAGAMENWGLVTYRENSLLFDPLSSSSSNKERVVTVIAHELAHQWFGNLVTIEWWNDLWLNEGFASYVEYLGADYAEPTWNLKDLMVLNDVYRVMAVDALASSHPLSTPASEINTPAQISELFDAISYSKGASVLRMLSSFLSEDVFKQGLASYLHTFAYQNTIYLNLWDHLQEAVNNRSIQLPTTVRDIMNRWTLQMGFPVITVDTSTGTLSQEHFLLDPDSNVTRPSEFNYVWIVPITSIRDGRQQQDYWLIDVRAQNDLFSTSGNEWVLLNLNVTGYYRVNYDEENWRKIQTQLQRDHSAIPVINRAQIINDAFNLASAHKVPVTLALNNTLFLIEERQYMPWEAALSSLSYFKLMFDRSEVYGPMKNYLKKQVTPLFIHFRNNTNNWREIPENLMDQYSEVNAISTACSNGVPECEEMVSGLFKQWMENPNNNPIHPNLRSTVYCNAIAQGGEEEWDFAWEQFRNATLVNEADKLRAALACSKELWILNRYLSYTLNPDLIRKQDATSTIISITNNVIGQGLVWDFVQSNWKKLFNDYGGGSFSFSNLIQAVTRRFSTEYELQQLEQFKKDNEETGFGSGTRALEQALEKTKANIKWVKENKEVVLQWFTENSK
Test [6] has as its target T3, Aminopeptidase N. Put plainly: Competitive inhibition of pig APN using L-leucine-p-nitroanilide as substrate by spectrophotometric analysis. The gist of the method: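 Porcine kidney aminopeptidase-N, 1 mUnit per assay, in 0.02 M Tris–HCl pH 7.5 at 30 °C. L-Leucine-p-nitroanilide substrate, Km 0.2 mM. Enzyme addition starts the reaction. Continuous 405 nm read of p-nitroanilide release. Ki from Dixon plots for rapid-equilibrium inhibitors. For slow-binding inhibitors, progress curves were run with 3 nM enzyme and substrate at Km, steady state reached after 1.5 h, and Ki taken from Morrison plots.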

The target of test [7] is T1, Cytosol aminopeptidase. Put plainly: Competitive inhibition of bovine LAPc using L-leucine-p-nitroanilide as substrate by Dixon-plot analysis.

One may read the Ki as a measure of affinity in units of concentration, obtained from inhibition or displacement.

Take `NC1Cc2ccccc2CC1=O` (stereo not given): the Ki at Cytosol aminopeptidase [1] was > 1000 µM.

Take `N[C@H]1CCc2ccccc2/C(=C/c2ccccc2)C1=O`: the Ki in test [2] amounted to 380 µM; at Aminopeptidase N [3], 80 µM.

For `N[C@H]1CCc2ccccc2CC1=O`, the Ki is > 1000 µM on Cytosol aminopeptidase [1], > 1000 µM in test [4], 1 µM on Aminopeptidase N [3] and 1 µM on Aminopeptidase N [5].

With `N[C@H]1CCc2ccccc2[C@@H](Cc2ccccc2)C1=O` (racemic), the figures for the Ki (on Cytosol aminopeptidase [1]; in test [4]; on Aminopeptidase N [3]) were > 100 µM, > 100 µM and 13 µM, respectively.

With `N[C@H]1CCc2ccccc2[C@@H](CCCc2ccccc2)C1=O` (racemic), the inhibition constant Ki at Cytosol aminopeptidase [1] was > 100 µM; in test [4], > 100 µM; at Aminopeptidase N [3], 12 µM.

For the compound `N[C@H]1CCc2ccccc2[C@H](F)C1=O` (racemic), the inhibitory constant (Ki) on Cytosol aminopeptidase [1] is > 1000 µM; in test [4] it was > 1000 µM; on Aminopeptidase N [3], 0.3 µM.

Take `N[C@H]1CCc2ccccc2[C@H](SCc2ccccc2)C1=O` (racemic): the results for the Ki (on Aminopeptidase N [6]; at Cytosol aminopeptidase [7]; in test [4]) were 0.083 µM, 40 µM and > 100 µM, respectively.

Regarding `N[C@H]1CCc2ccccc2[C@H](Sc2ccccc2)C1=O` (racemic), the results for the inhibition constant Ki (at Aminopeptidase N [6]; on Cytosol aminopeptidase [1]; in test [4]) were 0.06 µM, > 100 µM and > 100 µM, respectively.

Take `N[C@H]1CCc2ccccc2[C@@H](Sc2ccccc2)C1=O` (racemic): the Ki at Aminopeptidase N [6] was 0.06 µM; at Cytosol aminopeptidase [1], > 100 µM; in test [4] it was > 100 µM.

As for `N[C@H]1CCc2ccccc2[C@H](CCc2ccccc2)C1=O` (racemic), the inhibitory constant (Ki) in test [2] was found to be 470 µM; on Aminopeptidase N [3], 88 µM.

Take `N[C@H]1CCc2ccccc2[C@@H](CCc2ccccc2)C1=O` (racemic): the results for the Ki (on Cytosol aminopeptidase [1]; in test [4]; on Aminopeptidase N [3]) were > 100 µM, > 100 µM and 22 µM, respectively.
